Key:
[1] = biological target: Bone morphogenetic protein receptor type-1A (Homo sapiens) (UniProt P36894); test: Inhibition of BMPR1A in human SKCO1 cells at 1 uM after 4 hrs using biotin labeled SKNILIK probe by mass-spectrometric analysis relative to control; assay type: cell-based
[2] = biological target: T1, Calcium/calmodulin-dependent protein kinase type IV (Homo sapiens) (UniProt Q16566); test: Inhibition of CaMK4 in human SKCO1 cells at 1 uM after 4 hrs using biotin labeled DLKPENLLYATPAPDAPLK probe by mass-spectrometric analysis relative to control; assay type: cell-based
T1 sequence (whole entry): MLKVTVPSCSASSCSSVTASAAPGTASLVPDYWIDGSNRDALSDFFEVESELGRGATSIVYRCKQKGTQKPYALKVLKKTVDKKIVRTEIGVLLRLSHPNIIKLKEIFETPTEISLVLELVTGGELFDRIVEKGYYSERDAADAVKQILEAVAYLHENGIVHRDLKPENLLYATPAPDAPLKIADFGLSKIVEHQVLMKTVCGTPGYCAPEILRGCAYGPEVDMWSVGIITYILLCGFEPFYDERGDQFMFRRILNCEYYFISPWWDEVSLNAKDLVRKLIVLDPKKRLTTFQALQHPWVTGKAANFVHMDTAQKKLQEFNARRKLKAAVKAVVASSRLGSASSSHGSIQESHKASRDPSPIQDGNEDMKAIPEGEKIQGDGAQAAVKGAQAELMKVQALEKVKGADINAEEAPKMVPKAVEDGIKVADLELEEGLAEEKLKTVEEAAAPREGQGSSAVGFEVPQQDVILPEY

[3] = biological target: Tyrosine-protein kinase Fes/Fps (Homo sapiens) (UniProt P07332); test: Inhibition of FES in human SKCO1 cells at 1 uM after 4 hrs using biotin labeled LRADNTLVAVKSCR probe by mass-spectrometric analysis relative to control; assay type: cell-based
Tyrosine-protein kinase Fes/Fps (Homo sapiens), sequence (P07332 whole entry): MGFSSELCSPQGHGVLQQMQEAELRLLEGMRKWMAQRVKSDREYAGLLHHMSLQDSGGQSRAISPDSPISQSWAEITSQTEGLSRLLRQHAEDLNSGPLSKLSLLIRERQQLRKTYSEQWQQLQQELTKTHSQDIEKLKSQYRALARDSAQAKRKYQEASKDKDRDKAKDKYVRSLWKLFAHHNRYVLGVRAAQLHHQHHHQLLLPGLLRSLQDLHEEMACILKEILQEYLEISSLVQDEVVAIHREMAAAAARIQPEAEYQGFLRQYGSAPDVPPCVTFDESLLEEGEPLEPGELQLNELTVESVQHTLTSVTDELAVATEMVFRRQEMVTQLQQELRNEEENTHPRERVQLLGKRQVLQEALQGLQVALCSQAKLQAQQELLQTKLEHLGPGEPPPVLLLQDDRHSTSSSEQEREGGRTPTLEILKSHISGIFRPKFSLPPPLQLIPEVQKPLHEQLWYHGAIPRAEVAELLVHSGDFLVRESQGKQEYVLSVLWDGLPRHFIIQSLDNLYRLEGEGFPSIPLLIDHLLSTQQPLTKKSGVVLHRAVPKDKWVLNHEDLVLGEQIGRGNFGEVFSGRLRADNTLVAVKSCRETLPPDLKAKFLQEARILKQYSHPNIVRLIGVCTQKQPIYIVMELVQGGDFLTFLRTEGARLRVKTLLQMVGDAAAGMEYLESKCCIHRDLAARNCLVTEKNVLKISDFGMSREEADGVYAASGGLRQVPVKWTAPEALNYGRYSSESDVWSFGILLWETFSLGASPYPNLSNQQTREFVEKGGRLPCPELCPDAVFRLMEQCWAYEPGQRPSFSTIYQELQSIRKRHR

[4] = biological target: T2, Serine/threonine-protein kinase LATS2 (Homo sapiens) (UniProt Q9NRM7); test: Inhibition of LATS2 in human SKCO1 cells at 1 uM after 4 hrs using biotin labeled DIKPDNILIDLDGHIK probe by mass-spectrometric analysis relative to control; assay type: cell-based
T2 sequence (whole entry): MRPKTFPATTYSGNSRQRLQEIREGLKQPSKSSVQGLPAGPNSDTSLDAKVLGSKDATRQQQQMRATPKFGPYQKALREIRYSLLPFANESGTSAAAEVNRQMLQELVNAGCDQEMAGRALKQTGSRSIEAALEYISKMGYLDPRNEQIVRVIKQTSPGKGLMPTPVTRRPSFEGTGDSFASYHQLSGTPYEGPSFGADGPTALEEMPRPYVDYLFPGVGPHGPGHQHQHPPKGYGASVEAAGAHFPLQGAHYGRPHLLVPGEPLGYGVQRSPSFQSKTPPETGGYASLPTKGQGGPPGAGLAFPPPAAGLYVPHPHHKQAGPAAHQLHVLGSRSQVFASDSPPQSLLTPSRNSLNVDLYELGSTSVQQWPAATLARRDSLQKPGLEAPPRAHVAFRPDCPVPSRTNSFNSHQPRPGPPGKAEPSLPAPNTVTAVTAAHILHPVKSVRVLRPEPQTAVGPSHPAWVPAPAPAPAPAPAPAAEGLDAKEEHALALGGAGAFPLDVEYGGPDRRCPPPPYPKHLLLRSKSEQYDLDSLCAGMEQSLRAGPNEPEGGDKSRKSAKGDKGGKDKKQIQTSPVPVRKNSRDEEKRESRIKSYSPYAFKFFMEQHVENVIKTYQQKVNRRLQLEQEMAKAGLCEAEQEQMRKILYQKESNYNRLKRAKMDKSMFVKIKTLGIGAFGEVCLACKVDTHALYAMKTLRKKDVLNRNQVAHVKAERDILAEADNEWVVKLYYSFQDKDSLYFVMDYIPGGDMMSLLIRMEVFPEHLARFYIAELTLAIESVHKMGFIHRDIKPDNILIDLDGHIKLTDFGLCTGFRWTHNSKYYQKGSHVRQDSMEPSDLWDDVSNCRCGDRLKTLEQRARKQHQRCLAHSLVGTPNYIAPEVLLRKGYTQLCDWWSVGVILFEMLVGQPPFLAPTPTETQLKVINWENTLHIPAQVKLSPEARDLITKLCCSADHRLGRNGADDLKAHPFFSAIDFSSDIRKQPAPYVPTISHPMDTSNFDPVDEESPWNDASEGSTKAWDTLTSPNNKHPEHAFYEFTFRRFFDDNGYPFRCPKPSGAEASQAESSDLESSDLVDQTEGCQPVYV

[5] = biological target: Cyclin-dependent kinase 11B (Homo sapiens) (UniProt P21127); test: Inhibition of PITSLRE in human SKCO1 cells at 1 uM after 4 hrs using biotin labeled DLKTSNLLLSHAGILK probe by mass-spectrometric analysis relative to control; assay type: cell-based
Cyclin-dependent kinase 11B (Homo sapiens), sequence (P21127 whole entry): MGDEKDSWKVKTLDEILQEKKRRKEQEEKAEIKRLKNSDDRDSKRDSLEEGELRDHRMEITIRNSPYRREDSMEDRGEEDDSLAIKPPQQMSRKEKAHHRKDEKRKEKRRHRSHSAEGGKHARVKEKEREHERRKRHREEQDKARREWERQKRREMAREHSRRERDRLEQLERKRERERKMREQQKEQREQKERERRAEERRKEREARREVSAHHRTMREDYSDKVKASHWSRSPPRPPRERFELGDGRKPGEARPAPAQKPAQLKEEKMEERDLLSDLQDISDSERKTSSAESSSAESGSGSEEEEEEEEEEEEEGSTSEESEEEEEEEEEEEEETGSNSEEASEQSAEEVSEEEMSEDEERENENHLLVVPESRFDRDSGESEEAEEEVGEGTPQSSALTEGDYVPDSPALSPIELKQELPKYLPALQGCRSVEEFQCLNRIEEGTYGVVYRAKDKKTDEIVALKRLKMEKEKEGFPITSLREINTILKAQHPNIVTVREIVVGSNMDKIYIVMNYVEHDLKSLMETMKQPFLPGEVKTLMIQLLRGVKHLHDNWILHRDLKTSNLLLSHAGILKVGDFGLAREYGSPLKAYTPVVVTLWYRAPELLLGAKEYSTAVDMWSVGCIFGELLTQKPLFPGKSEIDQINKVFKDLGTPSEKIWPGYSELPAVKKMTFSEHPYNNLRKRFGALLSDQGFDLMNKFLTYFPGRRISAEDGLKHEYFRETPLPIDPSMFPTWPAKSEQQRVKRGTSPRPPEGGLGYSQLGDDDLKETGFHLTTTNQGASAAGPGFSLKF
Summary of the method: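 Live SK-CO-1 cells exposed to compound at 1 μM or DMSO for 4 h (KiNativ). Lysates then labeled with lysine-reactive ATP/ADP-biotin probe, and probe-labeled kinase peptides quantified by mass spectrometry. Percent inhibition of probe-dependent recovery calculated relative to DMSO-treated cells.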

[6] = Increase in secretion of basic-FGF in TNFalpha activated RA patient-derived synovial fibroblasts at 0.6 to 3 uM preincubated for 3 hrs followed by TNFalpha stimulation measured after 18 hrs by sandwich immunoassay; settings: human
Summary of the method: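 Primary RA patient synovial fibroblasts (donor RA2159) were seeded at 1000 cells/well, grown about 24 h, then starved overnight and again about 4 h in basal medium with 0.1% BSA. Cells were pre-incubated 3 h with inhibitor (0.6 or 3 μM) or DMSO, then stimulated 18 h with 10 ng/mL TNFα. Paired wells were pooled, in biological duplicate. Pooled supernatants were diluted 1:3 and read on Luminex bead sandwich immunoassays, with mock-medium background and spiked-ligand controls.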

Bone morphogenetic protein receptor type-1A (Homo sapiens), sequence (P36894 whole entry): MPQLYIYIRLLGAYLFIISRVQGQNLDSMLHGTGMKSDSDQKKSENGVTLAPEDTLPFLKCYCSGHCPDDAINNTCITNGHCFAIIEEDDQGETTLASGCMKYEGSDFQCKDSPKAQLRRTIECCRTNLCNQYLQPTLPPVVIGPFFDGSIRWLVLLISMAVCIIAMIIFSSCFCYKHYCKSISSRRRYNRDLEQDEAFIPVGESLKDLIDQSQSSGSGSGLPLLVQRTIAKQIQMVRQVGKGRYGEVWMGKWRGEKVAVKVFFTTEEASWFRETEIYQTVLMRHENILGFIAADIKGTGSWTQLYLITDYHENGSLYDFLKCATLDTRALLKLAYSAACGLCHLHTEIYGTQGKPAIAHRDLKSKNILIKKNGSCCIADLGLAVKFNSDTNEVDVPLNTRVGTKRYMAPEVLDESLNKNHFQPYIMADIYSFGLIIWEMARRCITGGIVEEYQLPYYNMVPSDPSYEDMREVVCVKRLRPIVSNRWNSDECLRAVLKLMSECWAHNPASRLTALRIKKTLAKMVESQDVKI

Compound `C=CC(=O)Nc1ccccc1Nc1nc(Nc2ccc(N3CCN(C)CC3)cc2)ncc1Cl` has an inhibition [1] of 28%, an inhibition [2] of -2.6% and an inhibition [3] of 77.3%. For the same compound, the inhibition [4] was 40.7%, the inhibition [5] was -5.5% and the Activity [6] was “Toxic”.
For `COc1cc(O)c2c(c1)/C=C/C[C@H](O)[C@H](O)C(=O)/C=C\C[C@H](C)OC2=O`, the inhibition [1] was 73.1%, the inhibition [2] was 30.6% and the inhibition [3] was 67.7%. The inhibition [4] was -0.3%, the inhibition [5] was -1.4% and the Activity [6] was “Toxic”.
With `C=CC(=O)Nc1ccccc1Oc1nc(Nc2cnn(CCOC)c2)ncc1Cl` the inhibition [1] was 19.9%, the inhibition [2] was -7.4% and the inhibition [3] was 13.6%. For the same compound, the inhibition [4] was 6.7%, the inhibition [5] was -0.8% and the Activity [6] was “Non-Toxic”.
